Measured values published in ChEMBL document CHEMBL1137361, “WB4101-related compounds: new, subtype-selective alpha1-adrenoreceptor antagonists (or inverse agonists?)” (J Med Chem, 2006).

What was measured:
[1] = target: T1, Alpha-1A adrenergic receptor (Homo sapiens, UniProt P35348); assay: Displacement of [3H]prazosin from cloned human adrenergic alpha 1A receptor expressed in CHO cells; assay type: cell-based
T1 sequence (P35348 whole entry): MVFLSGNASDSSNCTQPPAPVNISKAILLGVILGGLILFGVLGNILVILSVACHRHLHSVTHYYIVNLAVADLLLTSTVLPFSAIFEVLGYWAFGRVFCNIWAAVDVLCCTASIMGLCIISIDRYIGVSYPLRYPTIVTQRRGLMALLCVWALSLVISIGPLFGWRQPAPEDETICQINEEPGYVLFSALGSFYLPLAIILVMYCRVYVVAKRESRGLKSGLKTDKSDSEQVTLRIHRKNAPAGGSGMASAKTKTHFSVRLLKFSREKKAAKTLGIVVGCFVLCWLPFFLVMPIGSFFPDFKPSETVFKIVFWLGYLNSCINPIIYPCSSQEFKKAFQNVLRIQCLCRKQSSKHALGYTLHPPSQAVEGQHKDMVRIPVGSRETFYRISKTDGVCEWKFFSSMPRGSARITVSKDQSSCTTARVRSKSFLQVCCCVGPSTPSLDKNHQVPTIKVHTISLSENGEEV
Summary of the method: (§1)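 Radioligand binding with [3H]prazosin as the label. Membranes came from CHO cells expressing the cloned human receptor. Affinity is expressed as pKi.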

[2] = target: T2, Alpha-1B adrenergic receptor (Homo sapiens, UniProt P35368); assay: Displacement of [3H]prazosin from cloned human adrenergic alpha 1B receptor expressed in CHO cells; assay type: cell-based; summary of the method: as §1
T2 sequence (P35368 whole entry): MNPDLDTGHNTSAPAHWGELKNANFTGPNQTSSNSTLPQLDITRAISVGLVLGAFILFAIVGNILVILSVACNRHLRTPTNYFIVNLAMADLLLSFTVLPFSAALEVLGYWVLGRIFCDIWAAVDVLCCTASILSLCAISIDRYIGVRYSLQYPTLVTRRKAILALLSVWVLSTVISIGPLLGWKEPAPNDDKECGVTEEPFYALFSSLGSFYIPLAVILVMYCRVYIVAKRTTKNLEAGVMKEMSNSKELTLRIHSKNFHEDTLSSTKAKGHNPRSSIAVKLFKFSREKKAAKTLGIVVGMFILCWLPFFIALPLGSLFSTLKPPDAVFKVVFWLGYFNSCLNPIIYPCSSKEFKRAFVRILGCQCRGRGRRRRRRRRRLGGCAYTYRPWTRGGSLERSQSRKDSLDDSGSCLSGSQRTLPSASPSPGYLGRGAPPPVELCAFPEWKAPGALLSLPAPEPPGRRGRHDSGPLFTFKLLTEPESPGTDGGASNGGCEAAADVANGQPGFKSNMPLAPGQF

[3] = target: T3, Alpha-1D adrenergic receptor (Homo sapiens, UniProt P25100); assay: Displacement of [3H]prazosin from cloned human adrenergic alpha 1D receptor expressed in CHO cells; assay type: cell-based; summary of the method: as §1
T3 sequence (P25100 whole entry): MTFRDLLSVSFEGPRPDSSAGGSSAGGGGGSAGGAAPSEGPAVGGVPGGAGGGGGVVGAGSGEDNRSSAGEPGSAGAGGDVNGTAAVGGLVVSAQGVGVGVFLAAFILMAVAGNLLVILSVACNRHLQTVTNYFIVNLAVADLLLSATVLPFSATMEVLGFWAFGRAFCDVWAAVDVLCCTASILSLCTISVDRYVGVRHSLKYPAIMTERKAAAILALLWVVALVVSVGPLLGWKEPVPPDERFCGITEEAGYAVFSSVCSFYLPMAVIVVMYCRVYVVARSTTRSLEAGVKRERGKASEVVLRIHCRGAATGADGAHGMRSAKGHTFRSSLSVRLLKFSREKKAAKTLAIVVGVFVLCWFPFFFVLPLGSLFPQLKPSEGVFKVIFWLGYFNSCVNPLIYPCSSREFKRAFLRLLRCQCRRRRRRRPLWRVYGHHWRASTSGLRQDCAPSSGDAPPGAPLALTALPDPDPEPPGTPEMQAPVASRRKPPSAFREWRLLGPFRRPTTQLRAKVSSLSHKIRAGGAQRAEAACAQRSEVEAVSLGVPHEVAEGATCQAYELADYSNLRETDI

[4] = target: T4, 5-hydroxytryptamine receptor 1A (Rattus norvegicus, UniProt P19327); assay: Displacement of [3H]8-OH-DPAT from 5-HT1A receptor in rat hippocampus; assay type: tissue-based
T4 sequence (P19327 whole entry): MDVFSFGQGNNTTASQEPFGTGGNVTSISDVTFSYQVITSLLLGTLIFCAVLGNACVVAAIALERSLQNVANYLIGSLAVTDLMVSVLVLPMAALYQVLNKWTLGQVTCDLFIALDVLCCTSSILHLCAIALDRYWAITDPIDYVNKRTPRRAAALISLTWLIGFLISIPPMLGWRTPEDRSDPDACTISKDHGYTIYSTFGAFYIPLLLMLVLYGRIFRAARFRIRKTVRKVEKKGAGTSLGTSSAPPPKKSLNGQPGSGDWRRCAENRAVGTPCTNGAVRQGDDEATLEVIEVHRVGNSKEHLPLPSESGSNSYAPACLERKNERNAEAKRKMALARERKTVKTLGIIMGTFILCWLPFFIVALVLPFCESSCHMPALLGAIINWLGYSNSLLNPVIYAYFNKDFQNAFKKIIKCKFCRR
Summary of the method: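 Radioligand binding with [3H]-8-OH-DPAT in membrane preparations from rat hippocampus. Affinity is expressed as pKi.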

[5] = target: Adrenergic receptors; alpha-1 A & B (Homo sapiens) (UniProt P35348+P35368); assay: Selectivity for human adrenergic alpha 1B receptor over human adrenergic alpha 1A receptor; assay type: protein assay
[6] = Selectivity for 5HT1A receptor in rat hippocampus over human adrenergic alpha 1A receptor; assay type: tissue-based
[7] = target: T5, Alpha-1B adrenergic receptor (Rattus norvegicus, UniProt P15823); assay: Activity at adrenergic alpha 1B receptor assessed as antagonsim of phenylephrine-induced contraction of Sprague-Dawley rat spleen; assay type: functional, tissue-based; conditions: read-out: pA2 (converted)
T5 sequence (P15823 whole entry): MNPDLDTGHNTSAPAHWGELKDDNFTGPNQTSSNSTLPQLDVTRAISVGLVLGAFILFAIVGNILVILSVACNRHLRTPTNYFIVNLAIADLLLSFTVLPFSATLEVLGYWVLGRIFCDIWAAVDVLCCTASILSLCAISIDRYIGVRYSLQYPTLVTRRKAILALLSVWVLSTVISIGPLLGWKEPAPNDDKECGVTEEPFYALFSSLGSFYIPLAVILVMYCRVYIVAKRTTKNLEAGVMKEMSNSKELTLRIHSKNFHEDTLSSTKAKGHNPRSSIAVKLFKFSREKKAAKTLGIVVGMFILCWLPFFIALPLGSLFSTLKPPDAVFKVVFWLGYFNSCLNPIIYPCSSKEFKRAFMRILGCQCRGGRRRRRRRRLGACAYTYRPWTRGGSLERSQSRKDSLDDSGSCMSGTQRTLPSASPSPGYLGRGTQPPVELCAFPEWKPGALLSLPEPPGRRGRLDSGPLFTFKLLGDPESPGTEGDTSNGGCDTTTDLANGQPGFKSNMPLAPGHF
Summary of the method: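 Rat spleen contracted with (-)-phenylephrine. Blocking activity was measured as antagonism of the contraction.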

[8] = target: Alpha adrenergic receptor 1A and 1D (Rattus norvegicus) (UniProt P23944+P43140); assay: Selectivity for Sprague-Dawley rat adrenergic alpha 1D receptor over adrenergic alpha 1A receptor; assay type: functional
Chain of Alpha adrenergic receptor 1A and 1D (Rattus norvegicus) (P23944 whole entry, looked up): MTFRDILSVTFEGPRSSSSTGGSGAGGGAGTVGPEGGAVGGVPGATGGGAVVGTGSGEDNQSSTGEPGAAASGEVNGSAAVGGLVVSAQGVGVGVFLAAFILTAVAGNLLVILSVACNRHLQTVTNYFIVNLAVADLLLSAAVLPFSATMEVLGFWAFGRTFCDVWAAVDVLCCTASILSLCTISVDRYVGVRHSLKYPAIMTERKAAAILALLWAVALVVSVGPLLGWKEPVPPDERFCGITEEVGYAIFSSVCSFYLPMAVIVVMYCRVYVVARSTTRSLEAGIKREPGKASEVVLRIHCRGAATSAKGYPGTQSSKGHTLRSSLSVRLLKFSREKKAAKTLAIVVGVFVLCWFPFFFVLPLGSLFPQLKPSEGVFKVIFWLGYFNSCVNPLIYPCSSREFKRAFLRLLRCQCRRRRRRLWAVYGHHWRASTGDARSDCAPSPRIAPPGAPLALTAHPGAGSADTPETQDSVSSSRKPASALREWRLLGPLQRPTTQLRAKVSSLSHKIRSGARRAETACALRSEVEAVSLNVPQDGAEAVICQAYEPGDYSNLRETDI
Chain of Alpha adrenergic receptor 1A and 1D (Rattus norvegicus) (P43140 whole entry, looked up): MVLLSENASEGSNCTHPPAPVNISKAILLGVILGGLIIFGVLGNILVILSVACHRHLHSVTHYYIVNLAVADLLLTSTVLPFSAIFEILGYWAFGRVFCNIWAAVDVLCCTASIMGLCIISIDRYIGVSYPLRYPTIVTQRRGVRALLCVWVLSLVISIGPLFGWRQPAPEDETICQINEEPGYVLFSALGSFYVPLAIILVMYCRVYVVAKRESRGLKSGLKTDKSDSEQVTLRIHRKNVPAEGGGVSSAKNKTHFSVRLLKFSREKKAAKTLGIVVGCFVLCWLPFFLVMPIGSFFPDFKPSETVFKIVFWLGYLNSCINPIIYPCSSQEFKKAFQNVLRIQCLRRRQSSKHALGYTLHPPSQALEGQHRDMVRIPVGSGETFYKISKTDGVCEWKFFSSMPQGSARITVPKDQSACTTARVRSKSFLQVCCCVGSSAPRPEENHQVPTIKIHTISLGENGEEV

| Ki [1] [µM] | Ki [2] [µM] | Ki [3] [µM] | Ki [4] [µM] | Selectivity ratio [5] | Selectivity ratio [6] | Kb [7] [µM] | Selectivity ratio [8] | Compound |
| --- | --- | --- | --- | --- | --- | --- | --- | --- |
| 0.0661 | 0.372 | 0.148 | 1.7 | 5.6 | 25.7 | > 10 | 245 | COc1ccc2ccccc2c1OCCNC[C@H]1COc2cc3c(cc2O1)CCCC3 |
| 0.00457 | 0.0851 | 0.0224 | 0.0676 | 18.6 | 14.8 | 0.0148 | 0.17 | COc1ccc2ccccc2c1OCCNC[C@@H]1COc2ccccc2O1 |
| 0.0012 | 0.0178 | 0.00339 | 0.00692 | 14.8 | 5.8 | 0.00759 | 0.2 | COc1cccc(-c2ccccc2)c1OCCNC[C@H]1COc2ccccc2O1 |
| 0.00158 | 0.0158 | 0.00661 | 0.0112 | 10 | 7.1 | 0.000204 | 0.02 | COc1ccc2ccccc2c1OCCNC[C@H]1COc2ccccc2O1 |
| 0.00562 | 0.011 | 0.0151 | 0.0525 | 1.9 | 9.3 | 0.135 | < 0.006 | COc1ccc(-c2ccccc2)cc1OCCNC[C@H]1COc2ccccc2O1 |
| 0.0339 | 0.891 | 0.417 | 0.347 | 26.3 | 10.2 | 2.45 | 0.05 | COc1cccc(OC)c1OCCNC[C@H]1COc2cc3ccccc3cc2O1 |
| 0.00282 | 0.0191 | 0.0145 | 0.00851 | 6.8 | 3 | 0.00447 | 0.04 | COc1ccc2c(c1OCCNC[C@H]1COc3ccccc3O1)CCCC2 |
| 0.0871 | 0.186 | 0.214 | 0.0741 | 2.1 | 0.9 | 0.132 | 0.14 | COc1cc(-c2ccccc2)ccc1OCCNC[C@H]1COc2ccccc2O1 |
| 0.0251 | 0.575 | 0.339 | 0.363 | 22.9 | 14.5 | 2.63 | < 0.4 | COc1cccc(OC)c1OCCNC[C@H]1COc2cc3c(cc2O1)CCCC3 |
